From ChEMBL document CHEMBL5247575 (J Med Chem, 2018)

Tested on: Klebsiella pneumoniae
Assay: Synergistic antibacterial activity against Klebsiella pneumoniae 935/1884 producing KPC-3 assessed as cefepime MIC at 4 ug/ml by broth microdilution method
Format: functional
Conditions: dose 4 µg/ml

SMILES	MIC
O=C(NNC(=O)[C@@H]1CC[C@@H]2CN1C(=O)N2OS(=O)(=O)O)[C@@H]1CCCNC1 [ZIDEBACTAM]	≤ 0.12 µg/mL

Tested on: Klebsiella pneumoniae
Assay: Synergistic antibacterial activity against Klebsiella pneumoniae 935/1884 producing KPC-3 assessed as cefepime MIC at 8 ug/ml by broth microdilution method
Format: functional
Conditions: dose 8 µg/ml

SMILES	MIC
O=C(NNC(=O)[C@@H]1CC[C@@H]2CN1C(=O)N2OS(=O)(=O)O)[C@@H]1CCCNC1 [ZIDEBACTAM]	≤ 0.12 µg/mL

Tested on: Bacteria
Assay: Inhibition of bacteria PDC-3 assessed as half life using nitrocefin as substrate
Conditions: not given

SMILES	T1/2
O=C(NNC(=O)[C@@H]1CC[C@@H]2CN1C(=O)N2OS(=O)(=O)O)[C@@H]1CCCNC1 [ZIDEBACTAM]	3.3 min

Tested on: Klebsiella pneumoniae
Assay: Synergistic antibacterial activity against Klebsiella pneumoniae 972/1910 producing KPC-3 assessed as cefepime MIC at 8 ug/ml by broth microdilution method
Format: functional
Conditions: dose 8 µg/ml

SMILES	MIC
O=C(NNC(=O)[C@@H]1CC[C@@H]2CN1C(=O)N2OS(=O)(=O)O)[C@@H]1CCCNC1 [ZIDEBACTAM]	≤ 0.12 µg/mL

Tested on: Acinetobacter baumannii
Assay: Synergistic antibacterial activity against Acinetobacter baumannii PR381 producing OXA-24/40 assessed as cefepime MIC at 8 ug/ml by broth microdilution method
Format: functional
Conditions: dose 8 µg/ml

SMILES	MIC
O=C(NNC(=O)[C@@H]1CC[C@@H]2CN1C(=O)N2OS(=O)(=O)O)[C@@H]1CCCNC1 [ZIDEBACTAM]	16 µg/mL

Tested on: Acinetobacter baumannii
Assay: Synergistic antibacterial activity against ADC deleted Acinetobacter baumannii assessed as meropenem MIC at 8 ug/ml by broth microdilution method
Format: functional
Conditions: dose 8 µg/ml

SMILES	MIC
O=C(NNC(=O)[C@@H]1CC[C@@H]2CN1C(=O)N2OS(=O)(=O)O)[C@@H]1CCCNC1 [ZIDEBACTAM]	≤ 0.12 µg/mL

Tested on: Escherichia coli
Assay: Synergistic antibacterial activity against Escherichia coli DH10B transfected with pBC SK (-) KPC-2 assessed as cefepime MIC at 4 ug/ml by broth microdilution method
Format: functional
Conditions: dose 4 µg/ml

SMILES	MIC
O=C(NNC(=O)[C@@H]1CC[C@@H]2CN1C(=O)N2OS(=O)(=O)O)[C@@H]1CCCNC1 [ZIDEBACTAM]	≤ 0.12 µg/mL

Target: not listed separately
Assay: Inhibition of bacteria ADC-7 assessed as apparent inhibition constant using nitrocefin as substrate
Conditions: not given

SMILES	Ki
O=C(NNC(=O)[C@@H]1CC[C@@H]2CN1C(=O)N2OS(=O)(=O)O)[C@@H]1CCCNC1 [ZIDEBACTAM]	2300 nM

Tested on: Escherichia coli
Assay: Synergistic antibacterial activity against Escherichia coli DH10B transfected with pBC SK (-) KPC-3 assessed as cefepime MIC at 4 ug/ml by broth microdilution method
Format: functional
Conditions: dose 4 µg/ml

SMILES	MIC
O=C(NNC(=O)[C@@H]1CC[C@@H]2CN1C(=O)N2OS(=O)(=O)O)[C@@H]1CCCNC1 [ZIDEBACTAM]	≤ 0.12 µg/mL

Tested on: Klebsiella pneumoniae
Assay: Synergistic antibacterial activity against Klebsiella pneumoniae 901/1860 producing KPC-3 assessed as cefepime MIC at 4 ug/ml by broth microdilution method
Format: functional
Conditions: dose 4 µg/ml

SMILES	MIC
O=C(NNC(=O)[C@@H]1CC[C@@H]2CN1C(=O)N2OS(=O)(=O)O)[C@@H]1CCCNC1 [ZIDEBACTAM]	≤ 0.12 µg/mL

Tested on: Acinetobacter baumannii
Assay: Synergistic antibacterial activity against ADC deleted Acinetobacter baumannii transfected with pWH1266 OXA-23 assessed as meropenem MIC at 8 ug/ml by broth microdilution method
Format: functional
Conditions: dose 8 µg/ml
In short: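 Broth microdilution per CLSI guidelines in frozen panels. Test compound held at fixed 8 mg/L while the partner β-lactam concentration was increased. Run in triplicate; modal MIC reported.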

SMILES	MIC
O=C(NNC(=O)[C@@H]1CC[C@@H]2CN1C(=O)N2OS(=O)(=O)O)[C@@H]1CCCNC1 [ZIDEBACTAM]	> 16 µg/mL

Tested on: Acinetobacter baumannii
Assay: Synergistic antibacterial activity against Acinetobacter baumannii PR440 producing OXA-23/24/40 assessed as meropenem MIC at 4 ug/ml by broth microdilution method
Format: functional
Conditions: dose 4 µg/ml

SMILES	MIC
O=C(NNC(=O)[C@@H]1CC[C@@H]2CN1C(=O)N2OS(=O)(=O)O)[C@@H]1CCCNC1 [ZIDEBACTAM]	> 16 µg/mL

Tested on: Acinetobacter baumannii
Assay: Synergistic antibacterial activity against Acinetobacter baumannii PR408 producing OXA-24/40 assessed as meropenem MIC at 4 ug/ml by broth microdilution method
Format: functional
Conditions: dose 4 µg/ml

SMILES	MIC
O=C(NNC(=O)[C@@H]1CC[C@@H]2CN1C(=O)N2OS(=O)(=O)O)[C@@H]1CCCNC1 [ZIDEBACTAM]	> 16 µg/mL

Tested on: Klebsiella pneumoniae
Assay: Synergistic antibacterial activity against Klebsiella pneumoniae NY BS producing OXA-232 assessed as cefepime MIC at 8 ug/ml by broth microdilution method
Format: functional
Conditions: dose 8 µg/ml

SMILES	MIC
O=C(NNC(=O)[C@@H]1CC[C@@H]2CN1C(=O)N2OS(=O)(=O)O)[C@@H]1CCCNC1 [ZIDEBACTAM]	≤ 0.12 µg/mL

Tested on: Escherichia coli
Assay: Synergistic antibacterial activity against Escherichia coli DH10B transfected with pBR322-catI-KPC-2 assessed as meropenem MIC at 4 ug/ml by broth microdilution method
Format: functional
Conditions: dose 4 µg/ml
In short: (§1)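 Broth microdilution per CLSI guidelines, using custom frozen panels. […] Each partner drug was also tested alone. MICs were run in triplicate and the modal value is reported.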

SMILES	MIC
O=C(NNC(=O)[C@@H]1CC[C@@H]2CN1C(=O)N2OS(=O)(=O)O)[C@@H]1CCCNC1 [ZIDEBACTAM]	≤ 0.12 µg/mL

Tested on: Acinetobacter baumannii
Assay: Synergistic antibacterial activity against Acinetobacter baumannii PR448 producing OXA-23 assessed as meropenem MIC at 4 ug/ml by broth microdilution method
Format: functional
Conditions: dose 4 µg/ml

SMILES	MIC
O=C(NNC(=O)[C@@H]1CC[C@@H]2CN1C(=O)N2OS(=O)(=O)O)[C@@H]1CCCNC1 [ZIDEBACTAM]	> 16 µg/mL

Tested on: Escherichia coli
Assay: Synergistic antibacterial activity against Escherichia coli DH10B transfected with pBC SK (-) KPC-2 assessed as meropenem MIC at 4 ug/ml by broth microdilution method
Format: functional
Conditions: dose 4 µg/ml

SMILES	MIC
O=C(NNC(=O)[C@@H]1CC[C@@H]2CN1C(=O)N2OS(=O)(=O)O)[C@@H]1CCCNC1 [ZIDEBACTAM]	≤ 0.12 µg/mL

Tested on: Pseudomonas aeruginosa
Assay: Synergistic antibacterial activity against Pseudomonas aeruginosa 795 assessed as meropenem MIC at 8 ug/ml by broth microdilution method
Format: functional
Conditions: dose 8 µg/ml

SMILES	MIC
O=C(NNC(=O)[C@@H]1CC[C@@H]2CN1C(=O)N2OS(=O)(=O)O)[C@@H]1CCCNC1 [ZIDEBACTAM]	4 µg/mL

Tested on: Acinetobacter baumannii
Assay: Synergistic antibacterial activity against ADC deleted Acinetobacter baumannii transfected with pWH1266 producing OXA-24/40 assessed as meropenem MIC at 8 ug/ml by broth microdilution method
Format: functional
Conditions: dose 8 µg/ml

SMILES	MIC
O=C(NNC(=O)[C@@H]1CC[C@@H]2CN1C(=O)N2OS(=O)(=O)O)[C@@H]1CCCNC1 [ZIDEBACTAM]	> 16 µg/mL

Tested on: Klebsiella pneumoniae
Assay: Synergistic antibacterial activity against Klebsiella pneumoniae 440/1360 producing KPC-2 assessed as meropenem MIC at 8 ug/ml by broth microdilution method
Format: functional
Conditions: dose 8 µg/ml
In short: as §1

SMILES	MIC
O=C(NNC(=O)[C@@H]1CC[C@@H]2CN1C(=O)N2OS(=O)(=O)O)[C@@H]1CCCNC1 [ZIDEBACTAM]	≤ 0.12 µg/mL

Tested on: Escherichia coli
Assay: Synergistic antibacterial activity against Escherichia coli DH10B transfected with pBC SK (-) PDC-3 assessed as cefepime MIC at 8 ug/ml by broth microdilution method
Format: functional
Conditions: dose 8 µg/ml
In short: as §1

SMILES	MIC
O=C(NNC(=O)[C@@H]1CC[C@@H]2CN1C(=O)N2OS(=O)(=O)O)[C@@H]1CCCNC1 [ZIDEBACTAM]	≤ 0.12 µg/mL

Tested on: Klebsiella pneumoniae
Assay: Synergistic antibacterial activity against Klebsiella pneumoniae NY BS producing OXA-232 assessed as meropenem MIC at 8 ug/ml by broth microdilution method
Format: functional
Conditions: dose 8 µg/ml

SMILES	MIC
O=C(NNC(=O)[C@@H]1CC[C@@H]2CN1C(=O)N2OS(=O)(=O)O)[C@@H]1CCCNC1 [ZIDEBACTAM]	≤ 0.12 µg/mL

Tested on: Acinetobacter baumannii
Assay: Synergistic antibacterial activity against Acinetobacter baumannii PR474 producing OXA-23/24/40 assessed as cefepime MIC at 8 ug/ml by broth microdilution method
Format: functional
Conditions: dose 8 µg/ml

SMILES	MIC
O=C(NNC(=O)[C@@H]1CC[C@@H]2CN1C(=O)N2OS(=O)(=O)O)[C@@H]1CCCNC1 [ZIDEBACTAM]	8 µg/mL

Tested on: Klebsiella pneumoniae
Assay: Synergistic antibacterial activity against Klebsiella pneumoniae 1315/2198 producing KPC-3 assessed as meropenem MIC at 8 ug/ml by broth microdilution method
Format: functional
Conditions: dose 8 µg/ml
In short: as §1

SMILES	MIC
O=C(NNC(=O)[C@@H]1CC[C@@H]2CN1C(=O)N2OS(=O)(=O)O)[C@@H]1CCCNC1 [ZIDEBACTAM]	≤ 0.12 µg/mL

Tested on: Klebsiella pneumoniae
Assay: Synergistic antibacterial activity against Klebsiella pneumoniae 1108/1989 producing KPC-3 assessed as cefepime MIC at 8 ug/ml by broth microdilution method
Format: functional
Conditions: dose 8 µg/ml
In short: as §1

SMILES	MIC
O=C(NNC(=O)[C@@H]1CC[C@@H]2CN1C(=O)N2OS(=O)(=O)O)[C@@H]1CCCNC1 [ZIDEBACTAM]	≤ 0.12 µg/mL

Tested on: Klebsiella pneumoniae
Assay: Synergistic antibacterial activity against Klebsiella pneumoniae CAV 1543 producing OXA-48 assessed as cefepime MIC at 8 ug/ml by broth microdilution method
Format: functional
Conditions: dose 8 µg/ml

SMILES	MIC
O=C(NNC(=O)[C@@H]1CC[C@@H]2CN1C(=O)N2OS(=O)(=O)O)[C@@H]1CCCNC1 [ZIDEBACTAM]	≤ 0.12 µg/mL

Tested on: Pseudomonas aeruginosa
Assay: Synergistic antibacterial activity against Pseudomonas aeruginosa 795 assessed as meropenem MIC at 4 ug/ml by broth microdilution method
Format: functional
Conditions: dose 4 µg/ml

SMILES	MIC
O=C(NNC(=O)[C@@H]1CC[C@@H]2CN1C(=O)N2OS(=O)(=O)O)[C@@H]1CCCNC1 [ZIDEBACTAM]	16 µg/mL

Tested on: Klebsiella pneumoniae
Assay: Synergistic antibacterial activity against Klebsiella pneumoniae 977/1916 producing KPC-3 assessed as meropenem MIC at 4 ug/ml by broth microdilution method
Format: functional
Conditions: dose 4 µg/ml

SMILES	MIC
O=C(NNC(=O)[C@@H]1CC[C@@H]2CN1C(=O)N2OS(=O)(=O)O)[C@@H]1CCCNC1 [ZIDEBACTAM]	≤ 0.12 µg/mL

Tested on: Klebsiella pneumoniae
Assay: Synergistic antibacterial activity against Klebsiella pneumoniae CAV 1543 producing OXA-48 assessed as meropenem MIC at 4 ug/ml by broth microdilution method
Format: functional
Conditions: dose 4 µg/ml

SMILES	MIC
O=C(NNC(=O)[C@@H]1CC[C@@H]2CN1C(=O)N2OS(=O)(=O)O)[C@@H]1CCCNC1 [ZIDEBACTAM]	≤ 0.12 µg/mL

Tested on: Klebsiella pneumoniae
Assay: Synergistic antibacterial activity against Klebsiella pneumoniae jefferson 1775 producing OXA-48 assessed as meropenem MIC at 4 ug/ml by broth microdilution method
Format: functional
Conditions: dose 4 µg/ml

SMILES	MIC
O=C(NNC(=O)[C@@H]1CC[C@@H]2CN1C(=O)N2OS(=O)(=O)O)[C@@H]1CCCNC1 [ZIDEBACTAM]	≤ 0.12 µg/mL

Tested on: Acinetobacter baumannii
Assay: Synergistic antibacterial activity against Acinetobacter baumannii PR420 producing OXA-23/24/40 assessed as cefepime MIC at 4 ug/ml by broth microdilution method
Format: functional
Conditions: dose 4 µg/ml

SMILES	MIC
O=C(NNC(=O)[C@@H]1CC[C@@H]2CN1C(=O)N2OS(=O)(=O)O)[C@@H]1CCCNC1 [ZIDEBACTAM]	> 16 µg/mL

Tested on: Klebsiella pneumoniae
Assay: Synergistic antibacterial activity against Klebsiella pneumoniae 660/1568 producing KPC-3 assessed as meropenem MIC at 4 ug/ml by broth microdilution method
Format: functional
Conditions: dose 4 µg/ml
In short: as §1

SMILES	MIC
O=C(NNC(=O)[C@@H]1CC[C@@H]2CN1C(=O)N2OS(=O)(=O)O)[C@@H]1CCCNC1 [ZIDEBACTAM]	≤ 0.12 µg/mL

Tested on: Pseudomonas aeruginosa
Assay: Synergistic antibacterial activity against Pseudomonas aeruginosa 839 assessed as cefepime MIC at 8 ug/ml by broth microdilution method
Format: functional
Conditions: dose 8 µg/ml

SMILES	MIC
O=C(NNC(=O)[C@@H]1CC[C@@H]2CN1C(=O)N2OS(=O)(=O)O)[C@@H]1CCCNC1 [ZIDEBACTAM]	0.5 µg/mL

Tested on: Acinetobacter baumannii
Assay: Synergistic antibacterial activity against Acinetobacter baumannii PR408 producing OXA-24/40 assessed as meropenem MIC at 8 ug/ml by broth microdilution method
Format: functional
Conditions: dose 8 µg/ml

SMILES	MIC
O=C(NNC(=O)[C@@H]1CC[C@@H]2CN1C(=O)N2OS(=O)(=O)O)[C@@H]1CCCNC1 [ZIDEBACTAM]	> 16 µg/mL

Tested on: Klebsiella pneumoniae
Assay: Synergistic antibacterial activity against Klebsiella pneumoniae 1354/2241 producing KPC-3 assessed as meropenem MIC at 8 ug/ml by broth microdilution method
Format: functional
Conditions: dose 8 µg/ml
In short: as §1

SMILES	MIC
O=C(NNC(=O)[C@@H]1CC[C@@H]2CN1C(=O)N2OS(=O)(=O)O)[C@@H]1CCCNC1 [ZIDEBACTAM]	≤ 0.12 µg/mL
